PTEN del growth = growth suppressors of cells with PTEN tumor suppressor deletion; HCT116 PTEN-null viability, CellTiter-Glo, 60 h; hits give low values; viability, % at 10 µM; 140,000 tested, 1.2% active; AID 827;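 active means viability at or below a set limit, 4 SD under the median of all tested compounds, cut at about 3.7% in these data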;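 further: PTEN knockout HCT116 line with beta catenin targeted HCT116 as companion control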
PMI act satM6P = activators of human phosphomannose isomerase at near-saturating mannose 6-phosphate; P34949; coupled PMI enzyme assay, resazurin fluorescence, 20 min; hits give high values; 1 = untreated enzyme, 0 = substrate-free blank; activation factor at 20 µM; 190,000 tested, 0.34% active; AID 1216;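 active means activation factor of 2 or more at 20 µM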
Target sequence (P34949 whole entry, looked up): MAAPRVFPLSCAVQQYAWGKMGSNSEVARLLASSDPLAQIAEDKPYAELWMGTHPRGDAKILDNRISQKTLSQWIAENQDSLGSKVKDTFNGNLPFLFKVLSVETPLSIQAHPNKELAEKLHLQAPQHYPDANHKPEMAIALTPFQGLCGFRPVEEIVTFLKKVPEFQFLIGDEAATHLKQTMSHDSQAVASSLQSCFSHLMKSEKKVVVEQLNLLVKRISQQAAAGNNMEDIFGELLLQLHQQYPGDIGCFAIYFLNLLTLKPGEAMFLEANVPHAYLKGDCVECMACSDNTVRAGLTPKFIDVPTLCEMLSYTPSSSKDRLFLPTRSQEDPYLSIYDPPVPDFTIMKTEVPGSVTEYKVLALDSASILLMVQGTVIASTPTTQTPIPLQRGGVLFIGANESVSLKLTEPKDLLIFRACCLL
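Material: human phosphomannose isomerase with PGI, G6PDH, diaphorase coupling enzymes / Reagent: Man-6-P substrate 1.0 mM / Dosing: single compound dose of 20 µM, 1% DMSO final / Incubation: enzyme reaction with compound 20 min at room temperature / Signal: resorufin fluorescence (Ex 544/Em 590 nm) from resazurin via diaphorase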
HCT116 bCat-KO = beta-catenin-lacking colon tumor cell growth suppression; HCT116 beta-catenin knockout viability, CellTiter-Glo, 60 h; hits give low values; viability, % at 10 µM; 140,000 tested, 1.5% active; AID 818;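 active means viability at or under a set limit, the compound median less 4 SD, cut at about 6% in these data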
PMI activator = increases human mannose-6-phosphate isomerase activity | purified human PMI, coupled resazurin fluorescence, 20 min; hits give high values; 1 = vehicle control, 0 substrate-free wells | activation factor at 20 µM | 190,000 tested, 0.005% active;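 active means activation factor of 2 or more at 20 µM, relative to plate controls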
L major viab = Leishmania major promastigote growth inhibition. Leishmania major promastigotes, resazurin fluorescence viability. inhibition, % at 10 µM. 200,000 tested, 9% active; in the data active means inhibition above about 50%;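 further: promastigotes grown with compound for 44 hours at 28 °C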
Numbers stand for hits; . = inactive; / = not tested or not shown. Hits are enriched below; roughly 9.6% of the tested compounds scored in any of these assays.

SMILES | PTEN del growth | PMI act satM6P | HCT116 bCat-KO | PMI activator | L major viab
CSc1nc(-c2ccccc2)cn1-c1ccc(NC(C)=O)cc1 | / | . | / | . | .
CC(C)(C)SCCNS(=O)(=O)c1ccc(Cl)cc1 | / | . | / | . | .
COc1cc(CNCCSc2nnnn2C)cc(Br)c1OCc1ccc(F)cc1 | . | . | . | . | 95.0
O=C(Nc1ccc(Oc2nnc(-c3ccccc3)c3ccccc23)cc1)c1ccccc1 | . | . | . | . | 77
Oc1ccc(-c2n[nH]c(=S)n2-c2ccc3c(c2)OCCO3)cc1 | . | . | . | . | .
Cc1ccc(C)c(S(=O)(=O)N2CCCOC2CNC(=O)C(=O)NCc2ccco2)c1 (configuration not stated) | . | . | . | . | .
CCOC(=O)C1=C(CSc2nc3ccccc3s2)NC(=O)NC1c1cc(C)ccc1C (configuration not stated) | . | . | . | . | 60
Cc1cc(NCc2ccccn2)nc2ccccc12 | . | . | . | . | .
N#Cc1ccccc1/C=N/Nc1nc(-c2ccccc2)c2cc(Cl)ccc2n1 | . | . | . | . | .
COc1ccc(/C=C/C(=O)c2ccccc2)cc1Cn1nnc2ccccc21 | 2.8 | . | 2.9 | . | 100
COc1cccc(CNC(=S)Nc2cc(OC)ccc2OC)c1 | / | . | / | . | .
COc1ccc(/C=C/C(=O)c2ccc(O)cc2)cc1COc1ccc(F)cc1 | . | . | . | . | 97
O=C(COc1ccc(F)cc1)NN1C(=O)CSC1=S | / | . | / | . | .
CC(C)(C)c1cc(N)n2nc(C(C)(C)C)cc2n1 | / | . | / | . | 65.8
CCc1c(O)c(/C(C)=N\O)c(=O)n(-c2ccccc2)c1-c1ccccc1 | . | . | . | . | 67
Cc1ccc(-n2cc(CNCCCn3ccnc3C)c(-c3ccc(F)cc3)n2)cc1 | / | . | / | . | 100.5
CCOC1=C/C(=C/c2c(N)n3nc(S(=O)(=O)CC)sc3nc2=O)C=CC1=O | / | . | / | . | .
CN(C)CCCNc1ccc(-c2nn(C)c(=O)c3ccccc23)cc1[N+](=O)[O-] | / | . | / | . | 100
Cc1ccc(Nc2nc(CSc3nnc(-c4ccccc4)n3C)cs2)cc1 | . | . | . | . | 95
CCOC(=O)C1=C(C)NC(SCC(=O)OC)=C(C#N)C1c1ccc(C(=O)OC)cc1 (configuration not stated) | . | . | . | . | .
COc1ccccc1CNC(=O)C1CCN(S(=O)(=O)c2c(C)noc2C)CC1 | . | . | . | . | 100
O=S(=O)(c1ccc2c(c1)OCCO2)N1CCN(Cc2ccccc2)CC1 | . | . | . | . | .
CN1CCN(C(=O)CSc2nc(-c3cccs3)ccc2C#N)CC1 | . | . | . | . | 95.0
Cc1cccc(-c2ncc(CN3CCN(C4CCCC4)C(CCO)C3)cn2)c1 (configuration not stated) | / | / | / | / | 63.6
COc1ccc(N2CCN(c3nc(-c4cccs4)nc4ccccc34)CC2)cc1 | / | . | / | . | .
SMILES | PTEN del growth | PMI act satM6P | HCT116 bCat-KO | PMI activator | L major viab
Clc1ccc(CNCCC2=CCCCC2)cc1 | . | . | . | . | 90
O=c1oc2ccccc2c(Cl)c1CN1CCCCC1 | / | . | / | . | .
CSc1ccc(-c2nc3cnccn3c2Nc2ccc3c(c2)OCO3)cc1 | . | . | . | . | 100
CC1=C(C(=O)OCCOC(C)C)C(c2cc3c(cc2Br)OCO3)CC(=O)N1 (configuration not stated) | . | . | . | . | 98.3
O=C(CC1SC(=O)N(c2ccccc2)C1=O)Nc1ccccc1 (configuration not stated) | . | . | . | . | .
COc1cc(CNCCN2CCOCC2)ccc1OCc1ccccc1Cl | . | . | . | . | 92
O=C(/C=C/c1cccc(F)c1)N(c1ccccn1)C1CCCCC1 | . | . | . | . | .
Nc1ncnc(Sc2ccccc2)c1[N+](=O)[O-] | . | . | . | . | .
O=Nc1c(O)n(Cc2cccc(C(F)(F)F)c2)c2ccccc12 | / | . | / | . | .
COc1ccc2c(c1OC)C(=O)N1N=C(c3ccc(Br)cc3)CC21 (configuration not stated) | . | . | . | . | .
c1cncc(CSc2ccc(-c3ccc4c(c3)OCO4)nn2)c1 | / | . | / | . | .
CC/C(=N\Nc1ccccc1[N+](=O)[O-])c1ccc(O)cc1 | / | . | / | . | .
O=C(Nc1ccccc1-c1ccccc1)C1CCCC1 | / | . | / | . | .
CCCCN(CC)CCCNC(=O)c1cc2c(=O)n(C)c3ccccc3c2n1C | . | . | . | . | 80.4
OC(COc1cccc(OCC(O)CN2CCOCC2)c1)CN1CCOCC1 (configuration not stated) | . | . | . | . | .
NC1=NC(=O)/C(=C\c2cccnc2)S1 | / | . | / | . | .
N#CCC(CNc1ncc(C(F)(F)F)cc1Cl)OC(=O)c1cccc(C(F)(F)F)c1 (configuration not stated) | . | . | . | . | .
Cc1ccc2c(c1)nnn2C1CCN(CC(=O)NCc2ccccc2F)CC1 | / | . | / | . | .
CC1Cc2ccccc2N1C(=O)CN1C(=O)C(=O)N(Cc2ccccc2)C1=O (configuration not stated) | . | . | . | . | .
CC1(C)NC(=O)N(CC(=O)OCC(=O)Nc2cc(S(=O)(=O)N3CCCCC3)ccc2Cl)C1=O | . | . | . | . | 70
Cc1ccc(NC(=O)CN2CCC(NC(=O)Cc3ccccc3)CC2)c(C)c1 | . | . | . | . | 70
COc1cccc(-c2nc(-c3ccccc3)nc(N3CCN(C)CC3)c2C#N)c1 | / | . | / | . | 51
Cc1ccc(-n2c3c(cc(C(=O)NCc4ccco4)c2=O)C(=O)CC(C)(C)C3)cc1 | . | . | . | . | 51
Cc1nc(-c2ccc(C(=O)NCCO)cc2)cs1 | / | . | / | . | .
N/C(=N\OC(=O)CC1CCCCC1)c1cccc([N+](=O)[O-])c1 | . | . | . | . | 68
SMILES | PTEN del growth | PMI act satM6P | HCT116 bCat-KO | PMI activator | L major viab
Cc1ccccc1C(=O)c1cccn1CC(=O)NCCN1CCN(c2cccc(C)c2C)CC1 | . | . | 4.3 | . | 100
Cc1cc(C)n2c(nc3ccccc32)c1C(=O)NCc1ccccc1 | / | . | / | . | .
CCSc1ncnc2c1oc1ccccc12 | . | . | . | . | .
Cc1cc(C)n2nc(C(=O)NC3CCCc4ccccc43)nc2n1 (configuration not stated) | / | . | / | . | .
COc1ccc(CCNS(=O)(=O)c2ccc3c(c2)CCN3C(=O)C2CC2)cc1OC | . | . | . | . | .
OCCC1CN(Cc2ccncc2)CCN1C1CCCC1 (configuration not stated) | / | . | / | . | .
COc1cccc(-n2c(CN3CCN(Cc4ccccc4)CC3)nc3ccc([N+](=O)[O-])cc3c2=O)c1 | . | . | . | . | 76
O=C(Nc1nc(-c2ccccc2)cs1)c1ccc(S(=O)(=O)N2CCc3ccccc32)cc1 | . | . | . | . | 98.7

Assay outcomes deposited in PubChem BioAssay by several laboratories.
